From PubChem BioAssay
An excerpt weighted towards active compounds, which were near 1.2% of everything screened.
ABHD5-PLIN5 inh: ABHD5-PLIN5 interaction inhibitors, primary screen, cell lysate, split luciferase complementation, luminescence; Perilipin-5 (Homo sapiens) + 1-acylglycerol-3-phosphate O-acyltransferase ABHD5 (Homo …; Split G. princeps luciferase complementation, 4 h; inhibition, % at 4 µM; actives 0.78% (n = 360,000); AID 602281, 2012;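 active means inhibition above the mean inhibition across every tested compound plus 3 SD, cut at about 22% in these data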;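 further: 0% = DMSO only wells and the 100% control is not disclosed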
Target sequence (Q00G26 whole entry, looked up): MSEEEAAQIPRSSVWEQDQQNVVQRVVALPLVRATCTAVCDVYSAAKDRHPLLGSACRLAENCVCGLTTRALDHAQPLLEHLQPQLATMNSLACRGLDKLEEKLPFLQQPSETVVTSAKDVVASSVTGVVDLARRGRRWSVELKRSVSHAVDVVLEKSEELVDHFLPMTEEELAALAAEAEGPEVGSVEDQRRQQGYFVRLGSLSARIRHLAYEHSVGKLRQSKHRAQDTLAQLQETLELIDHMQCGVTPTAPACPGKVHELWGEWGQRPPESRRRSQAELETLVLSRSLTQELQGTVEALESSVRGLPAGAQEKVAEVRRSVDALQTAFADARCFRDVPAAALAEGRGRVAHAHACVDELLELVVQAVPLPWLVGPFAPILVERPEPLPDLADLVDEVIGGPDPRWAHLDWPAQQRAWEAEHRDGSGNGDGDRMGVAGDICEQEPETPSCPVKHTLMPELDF
Target sequence (Q8WTS1 whole entry, looked up): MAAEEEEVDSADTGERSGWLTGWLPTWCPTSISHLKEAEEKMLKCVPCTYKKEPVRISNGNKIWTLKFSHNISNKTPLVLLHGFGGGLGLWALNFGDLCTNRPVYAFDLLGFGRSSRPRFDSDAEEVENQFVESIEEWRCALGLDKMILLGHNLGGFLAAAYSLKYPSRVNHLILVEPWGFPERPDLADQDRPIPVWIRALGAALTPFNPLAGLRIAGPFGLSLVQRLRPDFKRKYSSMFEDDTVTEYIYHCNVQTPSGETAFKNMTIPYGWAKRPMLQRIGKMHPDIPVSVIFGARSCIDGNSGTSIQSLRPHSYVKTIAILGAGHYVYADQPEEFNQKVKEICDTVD
FN deposit inh: inhibitors of fibronectin matrix deposition, primary screen, AH1F cells, Alexa488-fibronectin fluorescence, plate reader; AH1F fibroblasts, overnight; inhibition, % at 12.6 µM; actives 0.086% (n = 350,000); AID 743247, 2014;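 active means mean inhibition across replicates of 30% or more, regardless of how many single replicates reach that level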;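 further: positive control wells lacked labelled fibronectin entirely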
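Schedule: 1 h cell adhesion before compound, then overnight fibronectin incubation; test system: AH1F fibroblast monolayer depositing Alexa488-labelled fibronectin into matrix; quantity: 10000 AH1F cells per well; probe or stimulus: fluorescent fibronectin at 24 nM final; signal: fluorescence, ex 485 nm, em 525 nm; evaluation: percent inhibition as loss of matrix-bound fibronectin fluorescence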
APOBEC3G inh: APOBEC3G DNA deaminase inhibitors, primary screen, biochemical, fluorescence, single-stranded DNA substrate, uHTS. DNA dC->dU-editing enzyme APOBEC-3G (Homo sapiens), Q9HC16. recombinant A3G, ssDNA deamination FAM/TAMRA fluorescence. inhibition, % at 20 µM. actives 0.28% (n = 330,000). AID 493012, 2011;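 active means inhibition of at least 40% at 20 µM, with no more than 30% in the related APOBEC3A deaminase screen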;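 further: plate controls were DMSO wells with A3G for no effect and wells lacking A3G enzyme for full effect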
APOBEC3A inh: APOBEC3A ssDNA deaminase inhibitors, primary screen, selectivity assay for APOBEC3G inhibitor project, biochemical, FAM/TAMRA oligo cleavage fluorescence; DNA dC->dU-editing enzyme APOBEC-3A (Homo sapiens), P31941; recombinant A3A, FAM/TAMRA ssDNA deamination fluorescence; inhibition, % at 20 µM; actives 0.41% (n = 330,000); AID 493011, 2011;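 active means at least 40% inhibition at 20 µM here, with at most 30% in a related deaminase screen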;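 further: plate controls were A3A with DMSO for no effect and wells lacking A3A enzyme for full effect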
APOBEC3G confirm: APOBEC3G deaminase inhibitor retest, confirmation, biochemical, fluorescence, single-stranded DNA substrate, single concentration. shares compounds with APOBEC3G inh. inhibition, % at 20 µM. AID 493152, 2011. actives 72% (n = 890). recombinant A3G ssDNA deaminase, UDG/FAM-TAMRA fluorescence;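 active means inhibition reaching a set limit in any replicate at 20 µM, the limit being 80% of the first screen's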
UDG A3G counter: E. coli UDG inhibitors, confirmation, counter-screen for APOBEC3G inhibitor project, biochemical, single concentration, fluorescence, FAM/TAMRA oligo. shares compounds with APOBEC3G inh. UDG counterscreen. inhibition, % at 20 µM. 710 tested, under 10 active. AID 504715, 2011;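 active means compounds giving 40% or more inhibition at 20 µM in any one of the three replicates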;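 further: plate controls were DMSO wells with UDG and oligo for no effect and DMSO wells lacking both for full effect; inhibitors lower the FAM signal released by uracil excision and alkaline cleavage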
Starred values were filed as active, the others as inactive; . = no result shown.

SMILES	ABHD5-PLIN5 inh	FN deposit inh	APOBEC3G inh	APOBEC3A inh	APOBEC3G confirm	UDG A3G counter
Cc1c([N+](=O)[O-])cc(N2C(=O)C=CC2=O)cc1[N+](=O)[O-]	0	.	.	.	.	.
Cc1[nH]c(=S)c(C#N)c2c1CCCC2	3	4	50*	-5	83*	-2
COC(=O)COc1ccc2c(c1)O/C(=C\c1ccco1)C2=O	11	2	-4	5	.	.
O=C(C[C@H]1CC[C@H](NC(=O)c2ccccc2)[C@@H](CO)O1)NCc1ccncn1	.	2	.	.	.	.
CC1CCc2c(sc(NC(=O)c3nc4ncccn4n3)c2C#N)C1 (configuration not stated)	-1	11	54*	3	40*	-2
COc1cccc(CN2[C@H](CO)[C@H](c3ccccc3)C23CN(Cc2ccccc2OC)C3)c1	.	2	.	.	.	.
C[C@H](CO)N1C[C@H](C)[C@@H](CN(C)S(=O)(=O)c2ccc(F)cc2)Oc2ccc(NC(=O)CCCCCC(=O)Nc3ccccc3N)cc2C1=O	.	-7	.	.	.	.
CC(=O)N1C[C@@H]2C(c3ccccc3)[C@H](C1)N2S(C)(=O)=O (some centres not stated)	.	0	.	.	.	.
CO[C@@H]1CN(C)C(=O)c2ccc(NC(=O)CC(F)(F)F)cc2OC[C@H](C)N(C(C)=O)C[C@@H]1C	.	-3	.	.	.	.
O=[N+]([O-])c1ccccc1/C=N/n1c(-c2ccccc2)n[nH]c1=S	-2	1	51*	-10	81*	-5
Cc1ccc(CNC(=O)c2cccc3c2C(=O)c2ccc(N4CCCCC4)cc2S3(=O)=O)cc1	11	-3	-14	-5	.	.
N#C[C@@H]1[C@@H](c2ccc(-c3cncnc3)cc2)[C@H](CO)N1C(=O)C1CCOCC1	.	4	.	.	.	.
COc1cccc(CN2CCN(Cc3[nH]c4ccccc4c3C)CC2CCO)c1 (configuration not stated)	8	7	51*	-2	-8	-8
Cc1cc(NC(=O)CSc2nnc(COc3ccccc3)n2Cc2ccco2)no1	2	.	-2	2	.	.
CC(=O)N/C(=C/c1ccccc1)c1ccccc1	0	-11	-5	-2	.	.
CN(C)S(=O)(=O)N(CC(=O)N1CCN(Cc2ccccc2)CC1)c1ccccc1	2	-4	-6	33	.	.
C[C@@H]1CN([C@@H](C)CO)C(=O)c2cccc(NC(=O)c3ccc(-c4nccs4)cc3)c2O[C@H]1CN(C)C	.	0	.	.	.	.
O=C(Nc1nnc(COc2ccc(Cl)cc2)s1)C1CCCO1 (configuration not stated)	1	.	45*	0	21*	-2
O=C1CC(c2ccc(O)c(O)c2)Oc2c1ccc(O)c2O (configuration not stated)	8	.	41*	25	55*	.
CCOC(=O)C1CCCN(C(=O)Cn2sc3nc(C)cc(C)c3c2=O)C1 (configuration not stated)	64*	.	50*	-5	78*	-4
CN(C)C(=O)C[C@@H]1C[C@H]2c3cc(NC(=O)c4ccc5c(c4)OCO5)ccc3O[C@H]2[C@@H](CO)O1	.	6	.	.	.	.
S=C(c1ccc(Br)cc1)N1CCN(Cc2ccccc2)CC1	-6	.	40*	0	29	.
COc1ccc(N2C(=O)/C(=C/c3cccs3)NC2=S)cc1	-5	0	60*	1	39*	4
COc1ccc(S(=O)(=O)Nc2cccc3c2O[C@H](CN(C)Cc2ccccc2)[C@@H](C)CN([C@H](C)CO)C3=O)cc1	-4	-20	-8	-3	.	.
COc1ccc(OC)c(C(=O)c2coc3ccc(OC(C)=O)cc23)c1	11	8	79*	1	-2	.
SMILES	ABHD5-PLIN5 inh	FN deposit inh	APOBEC3G inh	APOBEC3A inh	APOBEC3G confirm	UDG A3G counter
O=C(CSc1cn[nH]n1)Nc1cccc(C(=O)O)c1	-14	5	62*	-1	87*	-7
CCN(CC)CCn1c2ccccc2c2n[nH]c(=S)nc21	-17	-7	58*	-4	78*	2
COCC(=O)Nc1ccc2c(c1)C(=O)N(C)[C@H]1CC[C@H](CC(=O)Nc3cn(C)nc3C)O[C@@H]1CO2	.	-1	.	.	.	.
S=c1[nH]nc(-c2ccccc2)n1/N=C/c1cccs1	-3	.	44*	1	58*	-3
CCC(CC)C(=O)c1c[nH]c(C(=O)N2CCN(c3ccc(OC)cc3)CC2)c1	3	-28	48*	-6	-2	-5
COC1=CC(=O)c2ccccc2C1=O	-11	.	-6	0	.	.
O=c1c2c3c(sc2n(CCN2CCCCC2)c(=O)n1Cc1ccco1)CCCCC3	7	12	-8	-2	.	.
CNC[C@H]1Oc2ncc(-c3cccc(C(=O)N(C)C)c3)cc2C(=O)N([C@H](C)CO)C[C@H]1C	.	7	.	.	.	.
Oc1cccc2cc3cccc(O)c3c(O)c12	-9	.	55*	13	62*	-2
C[C@H](CO)N1C[C@H](C)[C@H](CN(C)C(=O)Nc2cccc3ccccc23)Oc2ncc(C#Cc3cccc(F)c3)cc2C1=O	.	11	.	.	.	.
O=C(NC1CCCCCC1)c1ccc[nH]c1=S	-1	-2	55*	-1	66*	0
COC(=O)c1sc(NC(=O)CSc2nnnn2C)nc1C	-2	-6	56*	-1	-6	0
C[C@@H]1CN([C@H](C)CO)C(=O)c2cccc(N(C)C)c2O[C@@H]1CN(C)Cc1ccc(Cl)c(Cl)c1	.	0	.	.	.	.
Cc1ccc(C(=O)NNC(=S)NC(=O)COc2ccccc2)cc1	-11	.	53*	-4	50*	-4
O=[N+]([O-])c1cccc(/C=N/n2c(-c3cccnc3)n[nH]c2=S)c1	-2	2	69*	1	74*	3
CC(C)NC(=O)Nc1ccc2c(c1)C(=O)N([C@@H](C)CO)C[C@@H](C)[C@@H](CN(C)C(=O)c1ccncc1)OCCCC[C@@H](C)O2	.	10	.	.	.	.
